Laboratory results: ChEMBL document CHEMBL1126691, “Application of the hypersurface iterative projection method to bicyclic pyrazolidinone antibacterial agents” (1993)

These compounds were tested on Pseudomonas (assay: Minimum inhibitory concentration against Pseudomonas species.).
Type: functional
Method in brief: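 MIC in µg/mL, determined by the 2-fold serial agar dilution method. These readings were excluded from the geometric-mean MIC used for the QSAR analysis.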

Row | Compound | MIC
1 | CO/N=C(\C(=O)NC1CN2CC(S(C)(=O)=O)=C(C(=O)O)N2C1=O)c1csc(N)n1 (stereo unspecified) | > 128 µg/mL
2 | CO/N=C(\C(=O)N[C@H]1CN2CC(C#N)=C(C(=O)O)N2C1=O)c1csc(N)n1 | > 128 µg/mL
3 | CO/N=C(\C(=O)N[C@H]1CN2CC(C(=O)OCc3ccccc3)=C(C(=O)O)N2C1=O)c1csc(N)n1 | > 128 µg/mL
4 | CO/N=C(\C(=O)N[C@H]1CN2CC(S(=O)(=O)c3ccccc3)=C(C(=O)O)N2C1=O)c1csc(N)n1 | > 128 µg/mL
5 | CO/N=C(\C(=O)N[C@H]1CN2CC(NC(=O)OC)=C(C(=O)O)N2C1=O)c1csc(N)n1 | > 128 µg/mL
6 | CO/N=C(\C(=O)N[C@H]1CN2CC(S(=O)(=O)N(C)C)=C(C(=O)O)N2C1=O)c1csc(N)n1 | > 128 µg/mL
7 | CO/N=C(\C(=O)N[C@H]1CN2CC(C(=O)c3ccccc3)=C(C(=O)O)N2C1=O)c1csc(N)n1 | > 128 µg/mL
8 | CO/N=C(\C(=O)N[C@H]1CN2CC(C(C)=O)=C(C(=O)O)N2C1=O)c1csc(N)n1 | > 128 µg/mL
9 | CO/N=C(\C(=O)N[C@H]1CN2CC=C(C(=O)O)N2C1=O)c1csc(N)n1 | > 128 µg/mL
10 | CO/N=C(\C(=O)N[C@H]1CN2CC(c3cccs3)=C(C(=O)O)N2C1=O)c1csc(N)n1 | > 128 µg/mL
11 | CO/N=C(\C(=O)N[C@H]1CN2CC(C(=O)CF)=C(C(=O)O)N2C1=O)c1csc(N)n1 | > 128 µg/mL
12 | CO/N=C(\C(=O)N[C@H]1CN2CC(SC)=C(C(=O)O)N2C1=O)c1csc(N)n1 | > 128 µg/mL
13 | CCOP(=O)(OCC)C1=C(C(=O)O)N2C(=O)[C@@H](NC(=O)/C(=N\OC)c3csc(N)n3)CN2C1 | > 128 µg/mL
14 | CO/N=C(\C(=O)N[C@H]1CN2CC(C(=O)O)=C(C(=O)O)N2C1=O)c1csc(N)n1 | > 128 µg/mL
15 | CO/N=C(\C(=O)N[C@H]1CN2CC(C(F)(F)F)=C(C(=O)O)N2C1=O)c1csc(N)n1 | > 128 µg/mL
16 | CO/N=C(\C(=O)N[C@H]1CN2CC(Sc3nnnn3C)=C(C(=O)O)N2C1=O)c1csc(N)n1 | > 128 µg/mL
17 | CO/N=C(\C(=O)N[C@H]1CN2CC(C(=O)Nc3ccccc3)=C(C(=O)O)N2C1=O)c1csc(N)n1 | > 128 µg/mL
18 | CO/N=C(\C(=O)N[C@H]1CN2CC(S(=O)(=O)CCNC(C)=O)=C(C(=O)O)N2C1=O)c1csc(N)n1 | > 128 µg/mL

Row | Compound | MIC
19 | CO/N=C(\C(=O)N[C@H]1CN2CC(c3ccccn3)=C(C(=O)O)N2C1=O)c1csc(N)n1 | > 128 µg/mL
20 | CO/N=C(\C(=O)N[C@H]1CN2CC(P(=O)(OC)OC)=C(C(=O)O)N2C1=O)c1csc(N)n1 | > 128 µg/mL
21 | CCS(=O)(=O)C1=C(C(=O)O)N2C(=O)[C@@H](NC(=O)/C(=N\OC)c3csc(N)n3)CN2C1 | > 128 µg/mL
22 | CO/N=C(\C(=O)N[C@H]1CN2CC(c3ccccc3)=C(C(=O)O)N2C1=O)c1csc(N)n1 | > 128 µg/mL
23 | CCOC(=O)C1=C(C(=O)O)N2C(=O)[C@@H](NC(=O)/C(=N\OC)c3csc(N)n3)CN2C1 | > 128 µg/mL
24 | CCC(=O)C1=C(C(=O)O)N2C(=O)[C@@H](NC(=O)/C(=N\OC)c3csc(N)n3)CN2C1 | > 128 µg/mL
25 | CCCOC(=O)C1=C(C(=O)O)N2C(=O)[C@@H](NC(=O)/C(=N\OC)c3csc(N)n3)CN2C1 | > 128 µg/mL
26 | CO/N=C(\C(=O)N[C@H]1CN2CC(S(=O)(=O)c3c(C)noc3C)=C(C(=O)O)N2C1=O)c1csc(N)n1 | > 128 µg/mL
27 | CNC(=O)C1=C(C(=O)O)N2C(=O)[C@@H](NC(=O)/C(=N\OC)c3csc(N)n3)CN2C1 | > 128 µg/mL
28 | CO/N=C(\C(=O)N[C@H]1CN2CC(Sc3nnc(C)s3)=C(C(=O)O)N2C1=O)c1csc(N)n1 | > 128 µg/mL
29 | C=CCO/N=C/C1=C(C(=O)O)N2C(=O)[C@@H](NC(=O)/C(=N\OC)c3csc(N)n3)CN2C1 | > 128 µg/mL
30 | CO/N=C(\C(=O)N[C@H]1CN2CC(/C=N/OC)=C(C(=O)O)N2C1=O)c1csc(N)n1 | > 128 µg/mL
31 | CO/N=C(\C(=O)N[C@H]1CN2CC(C(=O)C(F)(F)F)=C(C(=O)O)N2C1=O)c1csc(N)n1 | > 128 µg/mL
32 | CO/N=C(\C(=O)N[C@H]1CN2CC(c3ccncc3)=C(C(=O)O)N2C1=O)c1csc(N)n1 | > 128 µg/mL
33 | CO/N=C(\C(=O)N[C@H]1CN2CC(C(=O)OC)=C(C(=O)O)N2C1=O)c1csc(N)n1 | > 128 µg/mL
34 | C=CC1=C(C(=O)O)N2C(=O)[C@@H](NC(=O)/C(=N\OC)c3csc(N)n3)CN2C1 | > 128 µg/mL
35 | CO/N=C(\C(=O)N[C@H]1CN2CC(/C=N/OCCc3ccccc3)=C(C(=O)O)N2C1=O)c1csc(N)n1 | > 128 µg/mL
36 | CO/N=C(\C(=O)N[C@H]1CN2CC(COC(C)=O)=C(C(=O)O)N2C1=O)c1csc(N)n1 | > 128 µg/mL
